Test results reported in ChEMBL document CHEMBL1143008, “Synthesis and biological evaluation of chiral alpha-aminoanilides with central antinociceptive activity” (2007).

Tests used:
Type in all cases: functional
Mus musculus [1] = test: Antinociceptive effect in Swiss Albino mouse assessed as licking latency at 50 mg/kg, sc after 15 mins by hotplate test; conditions: route subcutaneous
Procedure, shortened: (§1)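 Hot-plate test at 52.5 ± 0.1 °C in male Swiss albino mice (23-30 g) after s.c. dosing. The endpoint was fore- or hind-paw licking, timed before and at intervals up to 60 min. Mice scoring below 12 or above 18 s at pretest were rejected, with a 45 s cutoff. Mean ± SEM.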

Mus musculus [2] = test: Antinociceptive effect in atropine treated Swiss Albino mouse assessed as licking latency at 50 mg/kg, sc by hotplate test; conditions: route subcutaneous
Procedure, shortened: (§2)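 Antagonist pretreatment before s.c. test compound in male Swiss albino mice: atropine 5 mg/kg i.p., or hemicholinium-3 1 µg per mouse i.c.v. The i.c.v. dose was 5 µL in isotonic saline under ether anaesthesia. Paw-licking latency on a 52.5 °C hot plate was read at each compound's time of maximum effect, compared with saline-saline mice. Cutoff was 45 s.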

Mus musculus [3] = test: Antinociceptive activity in sc dosed Swiss Albino mouse by hotplate test
Procedure, shortened: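 Male Swiss albino mice (23-30 g), s.c. dosing. Paw-licking latency on a 52.5 ± 0.1 °C hot plate, read before and up to 60 min after dosing. Mice outside 12-18 s at pretest were excluded; cutoff was 45 s. […] was fitted from the dose-response data with a constrained four-parameter logistic model.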

Mus musculus [4] = test: (§3) Antinociceptive effect in Swiss Albino mouse assessed as licking latency at 5 mg/kg, sc after 15 mins by hotplate test; conditions: route subcutaneous
Mus musculus [5] = test: Antinociceptive effect in atropine treated Swiss Albino mouse assessed as licking latency at 10 mg/kg, sc by hotplate test; conditions: route subcutaneous; procedure, shortened: as §2
Mus musculus [6] = test: Effect on motor coordination in Swiss Albino mouse assessed as number of falls from rotarod at 10 mg/kg after 30 mins relative to CMC
Procedure, shortened: (§4)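 Motor coordination of male Swiss albino mice on the rota-rod, counted as number of falls, before dosing and 15, 30 and 45 min after. Each value is the mean of 6-8 mice, compared with vehicle-treated controls.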

Mus musculus [7] = test: Antinociceptive effect in Swiss Albino mouse assessed as licking latency at 1 mg/kg, sc after 60 mins by hotplate test; conditions: route subcutaneous
Procedure, shortened: (§5)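 Male Swiss albino mice (23-30 g) got 1, 5 or 10 mg/kg s.c. or saline. Fore- or hind-paw licking latency on a 52.5 ± 0.1 °C plate was taken before dosing and at 15, 30, 45 and 60 min. Pretest range was 12-18 s (others rejected) with a 45 s cutoff. Each value is the mean of at least 10 mice; mean ± SEM.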

Mus musculus [8] = test: Antinociceptive effect in hemicolinium-3 treated Swiss Albino mouse assessed as licking latency at 10 mg/kg, sc by hotplate test; conditions: route subcutaneous; procedure, shortened: as §2
Mus musculus [9] = test: Effect on motor coordination in Swiss Albino mouse assessed as number of falls from rotarod at 10 mg/kg after 45 mins relative to CMC; procedure, shortened: as §4
Mus musculus [10] = test: Antinociceptive effect in Swiss Albino mouse assessed as licking latency at 10 mg/kg, sc after 30 mins by hotplate test; conditions: route subcutaneous; procedure, shortened: as §5
Mus musculus [11] = test: Antinociceptive effect in Swiss Albino mouse assessed as licking latency at 1 mg/kg, sc after 30 mins by hotplate test; conditions: route subcutaneous; procedure, shortened: as §5
Mus musculus [12] = test: Antinociceptive effect in Swiss Albino mouse assessed as licking latency at 10 mg/kg, sc after 45 mins by hotplate test; conditions: route subcutaneous; procedure, shortened: as §5
Mus musculus [13] = test: as §3; conditions: route subcutaneous; procedure, shortened: as §5; remark: listed apart in the source
Mus musculus [14] = test: Antinociceptive effect in Swiss Albino mouse assessed as licking latency at 1 mg/kg, sc after 15 mins by hotplate test; conditions: route subcutaneous; procedure, shortened: as §5
Mus musculus [15] = test: Antinociceptive effect in Swiss Albino mouse assessed as licking latency at 5 mg/kg, sc after 30 mins by hotplate test; conditions: route subcutaneous; procedure, shortened: as §5
Mus musculus [16] = test: Effect on motor coordination in Swiss Albino mouse assessed as number of falls from rotarod at 10 mg/kg after 15 mins relative to CMC; procedure, shortened: as §4
Mus musculus [17] = test: Antinociceptive effect in Swiss Albino mouse assessed as licking latency at 5 mg/kg, sc after 60 mins by hotplate test; conditions: route subcutaneous; procedure, shortened: as §5
Mus musculus [18] = test: Antinociceptive effect in Swiss Albino mouse assessed as licking latency at 5 mg/kg, sc after 45 mins by hotplate test; conditions: route subcutaneous; procedure, shortened: as §5
Mus musculus [19] = test: Antinociceptive effect in Swiss Albino mouse assessed as licking latency at 1 mg/kg, sc after 45 mins by hotplate test; conditions: route subcutaneous; procedure, shortened: as §5
Mus musculus [20] = test: Antinociceptive effect in Swiss Albino mouse assessed as licking latency at 10 mg/kg, sc after 15 mins by hotplate test; conditions: route subcutaneous
Mus musculus [21] = test: Antinociceptive effect in Swiss Albino mouse assessed as licking latency at 10 mg/kg, sc after 60 mins by hotplate test; conditions: route subcutaneous; procedure, shortened: as §5
Mus musculus [22] = test: Effect on motor coordination in Swiss Albino mouse assessed as number of falls from rotarod at 50 mg/kg after 30 mins relative to CMC; procedure, shortened: as §4
Mus musculus [23] = test: Effect on motor coordination in Swiss Albino mouse assessed as number of falls from rotarod at 50 mg/kg after 15 mins relative to CMC; procedure, shortened: as §4
Mus musculus [24] = test: Antinociceptive effect in hemicolinium-3 treated Swiss Albino mouse assessed as licking latency at 50 mg/kg, sc by hotplate test; conditions: route subcutaneous; procedure, shortened: as §2
Mus musculus [25] = test: Effect on motor coordination in Swiss Albino mouse assessed as number of falls from rotarod at 50 mg/kg after 45 mins relative to CMC; procedure, shortened: as §4
Mus musculus [26] = test: Antinociceptive effect in Swiss Albino mouse assessed as licking latency at 15 mg/kg, sc after 15 mins by hotplate test; conditions: route subcutaneous; procedure, shortened: as §1
Mus musculus [27] = test: Antinociceptive effect in Swiss Albino mouse assessed as licking latency at 30 mg/kg, sc after 15 mins by hotplate test; conditions: route subcutaneous; procedure, shortened: as §1
Mus musculus [28] = test: Antinociceptive effect in atropine treated Swiss Albino mouse assessed as licking latency at 30 mg/kg, sc by hotplate test; conditions: route subcutaneous; procedure, shortened: as §2
Mus musculus [29] = test: Antinociceptive effect in Swiss Albino mouse assessed as licking latency at 20 mg/kg, sc after 15 mins by hotplate test; conditions: route subcutaneous; procedure, shortened: as §1
Mus musculus [30] = test: Effect on motor coordination in Swiss Albino mouse assessed as number of falls from rotarod at 30 mg/kg after 45 mins relative to CMC; procedure, shortened: as §4
Mus musculus [31] = test: Effect on motor coordination in Swiss Albino mouse assessed as number of falls from rotarod at 30 mg/kg after 30 mins relative to CMC; procedure, shortened: as §4
Mus musculus [32] = test: Effect on motor coordination in Swiss Albino mouse assessed as number of falls from rotarod at 30 mg/kg after 15 mins relative to CMC; procedure, shortened: as §4
Mus musculus [33] = test: Antinociceptive effect in Swiss Albino mouse assessed as licking latency at 40 mg/kg, sc after 15 mins by hotplate test; conditions: route subcutaneous; procedure, shortened: as §1

## Cc1cccc(C)c1NC(=S)[C@@H](C)N
Mus musculus [1]
  Activity: 18.8 s

## Cc1cc(Cl)ccc1NC(=O)[C@H](C)N
Mus musculus [1]
  Activity: 21.1 s
Mus musculus [2]
  Activity: 20.5 s
Mus musculus [3]
  ED50: 41.3 mg/kg

## C[C@H](N)C(=O)Nc1ccc(Cl)cc1
Mus musculus [4]
  Activity: 15.8 s

## C[C@@H](N)C(=O)Nc1ccc(Cl)cc1
Mus musculus [4]
  Activity: 17.3 s

## Cc1cccc(C)c1NC(=O)[C@H](N)C(C)C
Mus musculus [5]
  Activity: 16.9 s
Mus musculus [6]
  Activity: 1.2
Mus musculus [7]
  Activity: 14.5 s
Mus musculus [8]
  Activity: 17.5 s
Mus musculus [9]
  Activity: 0.9
Mus musculus [10]
  Activity: 23.6 s
Mus musculus [11]
  Activity: 17.2 s
Mus musculus [12]
  Activity: 18.5 s
Mus musculus [13]
  Activity: 23.7 s
Mus musculus [14]
  Activity: 16.5 s
Mus musculus [15]
  Activity: 20.6 s
Mus musculus [16]
  Activity: 2.3
Mus musculus [17]
  Activity: 14.9 s
Mus musculus [18]
  Activity: 17.1 s
Mus musculus [19]
  Activity: 15.3 s
Mus musculus [20]
  Activity: 30.3 s
Mus musculus [3]
  ED50: 5.7 mg/kg
Mus musculus [21]
  Activity: 15.1 s

## Cc1cccc(C)c1NC(=O)[C@@H](C)N [(R)-TOCAINIDE]
Mus musculus [22]
  Activity: 1.4
Mus musculus [23]
  Activity: 1.7
Mus musculus [1]
  Activity: 26.5 s
Mus musculus [2]
  Activity: 17.5 s
Mus musculus [24]
  Activity: 18.6 s
Mus musculus [25]
  Activity: 0.9
Mus musculus [3]
  ED50: 33.6 mg/kg

## Cc1ccccc1NC(=O)[C@H](C)N
Mus musculus [26]
  Activity: 16.2 s

## Cc1cc(Cl)cc(C)c1NC(=O)[C@@H](C)N
Mus musculus [27]
  Activity: 23.2 s
Mus musculus [28]
  Activity: 23.7 s
Mus musculus [3]
  ED50: 17.8 mg/kg

## Cc1cccc(C)c1NC(=O)[C@H](C)N [S-TOCAINIDE]
Mus musculus [1]
  Activity: 14.3 s

## Cc1cccc(C)c1N(C)C(=O)[C@H](N)C(C)C
Mus musculus [29]
  Activity: 13.6 s

## Cc1cc(Cl)ccc1NC(=O)[C@@H](C)N
Mus musculus [22]
  Activity: 1.1
Mus musculus [23]
  Activity: 1.5
Mus musculus [1]
  Activity: 25.5 s
Mus musculus [2]
  Activity: 25 s
Mus musculus [25]
  Activity: 0.8
Mus musculus [3]
  ED50: 39.2 mg/kg

## Cc1cccc(C)c1NC(=O)[C@@H](N)C(C)C
Mus musculus [20]
  Activity: 15.8 s

## Cc1cccc(C)c1N(C)C(=O)[C@@H](N)C(C)C
Mus musculus [20]
  Activity: 13.6 s

## Cc1ccccc1NC(=O)[C@@H](C)N
Mus musculus [20]
  Activity: 17.1 s

## Cc1cc(Cl)cc(C)c1NC(=O)[C@H](C)N
Mus musculus [30]
  Activity: 1
Mus musculus [31]
  Activity: 1.2
Mus musculus [27]
  Activity: 25.1 s
Mus musculus [28]
  Activity: 26.6 s
Mus musculus [32]
  Activity: 1.4
Mus musculus [3]
  ED50: 25.5 mg/kg

## Cc1cc(Cl)ccc1NC(=O)[C@@H](N)C(C)C
Mus musculus [33]
  Activity: 19.9 s
Mus musculus [3]
  ED50: 25.9 mg/kg

## Cc1cccc(C)c1NC(=O)[C@H](N)CC(C)C
Mus musculus [5]
  Activity: 23.9 s
Mus musculus [6]
  Activity: 1.5
Mus musculus [9]
  Activity: 0.8
Mus musculus [16]
  Activity: 2.2
Mus musculus [20]
  Activity: 20.7 s
Mus musculus [3]
  ED50: 6.6 mg/kg

## Cc1cc(Cl)ccc1NC(=O)[C@H](N)C(C)C
Mus musculus [30]
  Activity: 0.8
Mus musculus [31]
  Activity: 1.3
Mus musculus [27]
  Activity: 27.9 s
Mus musculus [28]
  Activity: 26.4 s
Mus musculus [32]
  Activity: 1.5
Mus musculus [3]
  ED50: 19.6 mg/kg

## Cc1cccc(C)c1NC(=S)[C@H](C)N
Mus musculus [1]
  Activity: 18.6 s

## Cc1cc(Cl)cc(C)c1NC(=O)[C@H](N)C(C)C
Mus musculus [1]
  Activity: 17 s

## Cc1cccc(C)c1NC(=O)[C@@H](N)CC(C)C
Mus musculus [5]
  Activity: 20.7 s
Mus musculus [20]
  Activity: 21.3 s
Mus musculus [3]
  ED50: 6.8 mg/kg

## Cc1cc(Cl)cc(C)c1NC(=O)[C@@H](N)C(C)C
Mus musculus [1]
  Activity: 17.2 s
